Measurements from ChEMBL document CHEMBL1687930 (J Med Chem, 2011).

Tests used:
[1] = tested on: LLC-PK1; assay: Ratio of GI50 for pig L-MDR1 cells overexpressing human P-glycoprotein to GI50 for pig LLC-PK1 cells; assay type: functional, Sus scrofa
Outline: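 MDR ratio is the GI50 in L-MDR1 cells (Pgp-overexpressing) divided by the GI50 in parental LLC-PK1 cells. Each GI50 came from growth inhibition run at least in triplicate, with 8 wells per concentration, fitted by a four-parameter sigmoidal model.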

[2] = tested on: P388; assay: Ratio of inhibition of growth in P-glycoprotein overexpressing mouse P388 cells to inhibition of growth in mouse P388; assay type: functional
[3] = tested on: LLC-PK1; assay: Upregulation of P-glycoprotein mRNA expression in pig LLC-PK1 cells; assay type: functional, Sus scrofa
[4] = tested on: P388; assay: Upregulation of P-glycoprotein mRNA expression in mouse P388 cells; assay type: functional
[5] = tested on: KB 3-1; assay: Ratio of inhibition of growth in P-glycoprotein overexpressing […] inhibition of growth in human KB-3-1 cells; assay type: functional
[6] = Ratio of inhibition of growth in P-glycoprotein overexpressing human A2780-AD10 cells to inhibition of growth in human A2780; assay type: functional, A2780 ADR
[7] = Growth inhibition of dog MDCK2 cells; assay type: functional; settings: Canis lupus familiaris, MDCK-II
Outline: (§1)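 Parental lines (MDCKII, LLC-PK1) and matched Pgp-overexpressing lines (MDCKII-MDR1, about 500-fold Pgp; L-MDR1, about 25000-fold Pgp) were tested with and without the Pgp inhibitor LY335979. Each experiment was run at least in triplicate, with 8 wells per concentration. GI50 came from a nonlinear four-parameter sigmoidal concentration-response fit.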

[8] = Growth inhibition of dog MDCK2-MDR1 cells overexpressing human P-glycoprotein; assay type: functional; settings: Canis lupus familiaris, MDCK-II; outline: as §1
[9] = Growth inhibition of dog MDCK2 cells in presence of P-glycoprotein inhibitor LY335979; assay type: functional; settings: Canis lupus familiaris, MDCK-II; outline: as §1
[10] = Growth inhibition of dog MDCK2-MDR1 cells overexpressing human P-glycoprotein in presence of P-glycoprotein inhibitor LY335979; assay type: functional; settings: Canis lupus familiaris, MDCK-II; outline: as §1
[11] = tested on: MDCK-II; assay: Ratio of GI50 for dog MDCK2-MDR1 cells overexpressing human P-glycoprotein to GI50 for dog MDCK2 cells; assay type: functional, Canis lupus familiaris
[12] = tested on: LLC-PK1; assay: Growth inhibition of pig LLC-PK1 cells; assay type: functional; settings: Sus scrofa; outline: as §1
[13] = Growth inhibition of pig L-MDR1 cells overexpressing human P-glycoprotein; assay type: functional; settings: Sus scrofa; outline: as §1
[14] = tested on: LLC-PK1; assay: Growth inhibition of pig LLC-PK1 cells in presence of P-glycoprotein inhibitor LY335979; assay type: functional; settings: Sus scrofa; outline: as §1
[15] = Growth inhibition of pig L-MDR1 cells overexpressing human P-glycoprotein in presence of P-glycoprotein inhibitor LY335979; assay type: functional; settings: Sus scrofa; outline: as §1
[16] = Upregulation of P-glycoprotein mRNA expression in dog MDCK2 cells; assay type: functional, cell-based; settings: Canis lupus familiaris; MDCK-II
[17] = biological target: T1, Kinesin-like protein KIF11 (Homo sapiens, UniProt P52732); assay: Inhibition of untagged human Eg5 basal ATPase activity; settings: read-out: Ki(app)
T1 sequence (P52732 whole entry): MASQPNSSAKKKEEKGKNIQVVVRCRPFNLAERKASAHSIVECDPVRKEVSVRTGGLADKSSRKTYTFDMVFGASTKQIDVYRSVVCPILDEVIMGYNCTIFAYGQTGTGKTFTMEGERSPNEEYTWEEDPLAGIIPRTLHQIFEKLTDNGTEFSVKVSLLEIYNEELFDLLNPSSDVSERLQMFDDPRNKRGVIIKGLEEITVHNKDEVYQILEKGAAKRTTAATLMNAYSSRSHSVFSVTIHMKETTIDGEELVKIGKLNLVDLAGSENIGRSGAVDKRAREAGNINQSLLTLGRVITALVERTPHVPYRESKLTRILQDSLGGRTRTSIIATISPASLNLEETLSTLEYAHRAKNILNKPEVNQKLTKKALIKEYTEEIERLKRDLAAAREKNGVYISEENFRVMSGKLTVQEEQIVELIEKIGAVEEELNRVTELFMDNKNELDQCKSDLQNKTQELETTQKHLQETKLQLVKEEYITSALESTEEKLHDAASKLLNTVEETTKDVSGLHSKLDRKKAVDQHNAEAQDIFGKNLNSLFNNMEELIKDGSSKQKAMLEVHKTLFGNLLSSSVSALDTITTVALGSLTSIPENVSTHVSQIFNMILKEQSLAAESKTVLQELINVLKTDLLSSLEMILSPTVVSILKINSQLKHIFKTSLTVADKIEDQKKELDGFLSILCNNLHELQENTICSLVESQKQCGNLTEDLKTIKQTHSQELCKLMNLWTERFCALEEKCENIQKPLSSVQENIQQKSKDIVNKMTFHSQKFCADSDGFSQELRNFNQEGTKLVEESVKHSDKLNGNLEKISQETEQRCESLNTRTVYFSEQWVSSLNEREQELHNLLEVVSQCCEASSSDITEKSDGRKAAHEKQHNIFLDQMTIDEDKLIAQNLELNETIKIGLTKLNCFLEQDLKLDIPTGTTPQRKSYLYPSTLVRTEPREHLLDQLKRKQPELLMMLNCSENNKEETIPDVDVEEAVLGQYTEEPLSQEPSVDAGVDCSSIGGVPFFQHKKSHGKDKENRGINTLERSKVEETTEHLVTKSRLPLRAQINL

[18] = biological target: T1, Kinesin-like protein KIF11; assay: Inhibition of untagged human Eg5 microtubule-stimulated ATPase activity

## CCOC(=O)C1=C(C)NC(=S)N[C@H]1c1cccc(O)c1 [S-MENASTROL]
[1]
  Ratio: 1
[2]
  Ratio: 1
[3]
  fold change (FC): 25000
[4]
  fold change (FC): 20000

## CN1CC[C@H](N(C)C(=O)N2CC(c3cc(F)ccc3F)=C[C@@]2(CO)c2ccccc2)[C@H](F)C1
[5]
  Ratio: 4.5

## CCCCN1C(=O)[C@@H]2Cc3c([nH]c4ccccc34)[C@@H](c3cccc(O)c3)N2C1=O
[6]
  Ratio: 2.4

## NCCSC(c1ccccc1)(c1ccccc1)c1ccccc1
[7]
  GI50: 740 nM
[8]
  GI50: 570 nM
[9]
  GI50: 850 nM
[10]
  GI50: 610 nM
[11]
  RatioGI50: 0.8
[12]
  GI50: 3290 nM
[13]
  GI50: 4830 nM
[14]
  GI50: 3880 nM
[15]
  GI50: 4810 nM
[1]
  RatioGI50: 1.5
[16]
  fold change (FC): 500
[3]
  fold change (FC): 25000
[17]
  Ki: 156 nM
[18]
  IC50: 396 nM
